From BindingDB's records for doi:10.1021/jm049559q (Tibotec, 2005)

target: Integrase (Human immunodeficiency virus 1, UniProt Q7ZJM1); test: Log of inhibitory concentration against human immunodeficiency virus type 1 integrase
Procedure, shortened: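 Strand transfer ELISA using recombinant His-tagged HIV-1 integrase expressed in E. coli BL21(DE3). 20 nM biotinylated processed viral DNA substrate is preincubated with 300 nM integrase for 5 min at 37 °C. Serial compound dilutions and 50 nM target DNA are then added in 20 mM Hepes pH 7.5, 25 mM NaCl, 5 mM MnCl2, 2 mM DTT, 50 µg/mL BSA and incubated 2 h at 37 °C. Products are captured on streptavidin plates, detected with anti-FITC peroxidase antibody and read by chemiluminescence.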

Integrase, sequence (Q7ZJM1 whole entry): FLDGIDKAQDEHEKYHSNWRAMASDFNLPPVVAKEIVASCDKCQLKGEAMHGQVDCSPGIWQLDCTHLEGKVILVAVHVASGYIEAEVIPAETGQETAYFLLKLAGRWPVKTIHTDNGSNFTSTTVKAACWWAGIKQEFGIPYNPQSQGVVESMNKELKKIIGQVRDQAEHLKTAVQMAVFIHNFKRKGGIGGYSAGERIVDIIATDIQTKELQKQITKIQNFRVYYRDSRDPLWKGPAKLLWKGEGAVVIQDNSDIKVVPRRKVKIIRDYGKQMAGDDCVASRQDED

| SMILES | IC50 [nM] |
| --- | --- |
| O=c1c2[nH]cc[nH]c2c(=O)c2c(=O)n(Cc3ccc4c(c3)OCO4)c(=O)c12 | 562 |
| O=c1c2[nH]cc[nH]c2c(=O)c2c(=O)n(Cc3ccc(OC(F)(F)F)cc3)c(=O)c12 | 2040 |
| O=c1c2[nH]cc[nH]c2c(=O)c2c(=O)n(CCc3ccc4c(c3)OCO4)c(=O)c12 | 1410 |
| O=c1c2[nH]cc[nH]c2c(=O)c2c(=O)n(CCc3ccccc3)c(=O)c12 | 2040 |
| COc1ccc(Cn2c(=O)c3c(=O)c4[nH]cc[nH]c4c(=O)c3c2=O)cc1 | 562 |
| COc1cccc(Cn2c(=O)c3c(=O)c4[nH]cc[nH]c4c(=O)c3c2=O)c1OC | 427 |
| O=c1c2[nH]cc[nH]c2c(=O)c2c(=O)n(Cc3cccc(F)c3)c(=O)c12 | 562 |

Other lines, results leading:

| IC50 [nM] | SMILES |
| --- | --- |
| 417 | O=c1c2[nH]cc[nH]c2c(=O)c2c(=O)n(Cc3ccc(F)cc3)c(=O)c12 |
| 417 | O=c1c2[nH]cc[nH]c2c(=O)c2c(=O)n(Cc3ccc(Cl)cc3)c(=O)c12 |
| 427 | COc1ccc(Cn2c(=O)c3c(=O)c4[nH]cc[nH]c4c(=O)c3c2=O)c(OC)c1 |
| 427 | O=c1c2[nH]cc[nH]c2c(=O)c2c(=O)n(Cc3cccc(C(F)(F)F)c3)c(=O)c12 |
